Data: ChEMBL document CHEMBL4184179, “Synthesis and biological evaluation of novel synthetic chalcone derivatives as anti-tumor agents targeting Cat L and Cat K” (Bioorg Med Chem, 2018)

Columns and labels:
MCF7 = assay: Antiproliferative activity against human MCF7 cells after 48 hrs by MTT assay; type: functional, cell-based; details: for IC50: MCF7, 48 h
143B = assay: Antiproliferative activity against human 143B cells after 48 hrs by MTT assay; type: functional, cell-based
HCT-116 = assay: Antiproliferative activity against human HCT116 cells after 48 hrs by MTT assay; type: functional, cell-based; details: for IC50: HCT-116, 48 h
In short: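 Cells grown in RPMI 1640 with 10% FBS; about 4×10^3 cells per well seeded, held 24 h at 37°C in 5% CO2, then exposed to compounds at six concentrations (0.001–100 μM) for 48 h. MTT added at 0.5 mg/mL final for 4 h at 37°C, formazan dissolved in DMSO, absorbance read at 540 nm.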

[1] = biological target: Procathepsin L (Homo sapiens) (UniProt P07711); assay: Inhibition of Cathepsin-L (unknown origin) at 5 uM preincubated for 15 mins followed by Z-Phe-Arg-AMC addition measured after 30 mins by fluorescence assay relative to control
Sequence of Procathepsin L (Homo sapiens) (P07711 114-333 limits assumed): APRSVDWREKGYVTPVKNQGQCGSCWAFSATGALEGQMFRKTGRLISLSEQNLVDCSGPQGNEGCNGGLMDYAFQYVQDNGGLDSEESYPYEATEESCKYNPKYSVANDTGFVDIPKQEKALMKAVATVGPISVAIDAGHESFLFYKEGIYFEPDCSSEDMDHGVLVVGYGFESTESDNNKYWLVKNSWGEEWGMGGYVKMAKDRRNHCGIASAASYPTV
In short: (§1)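 Run as for the Cat K assay: enzyme in 50 mM sodium acetate, 2.5 mM EDTA, 1 mM DTT, pH 6.0, compounds screened at 5 μM, 15 min preincubation at 37°C, substrate added, fluorescence (ex 355/em 460 nm) read at 30 min. Substrates: Cat B Z-Arg-Arg-AMC; Cat S Ac-Lys-Gln-Lys-Leu-Arg-AMC; Cat L as for Cat K.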

[2] = biological target: Cathepsin S (Homo sapiens) (UniProt P25774); assay: Inhibition of Cathepsin-S (unknown origin) at 5 uM preincubated for 15 mins followed by Ac-Lys-Gln-Lys-Leu-Arg-AMC addition measured after 30 mins by fluorescence assay relative to control; in short: as §1
Sequence of Cathepsin S (Homo sapiens) (P25774 115-331 limits assumed): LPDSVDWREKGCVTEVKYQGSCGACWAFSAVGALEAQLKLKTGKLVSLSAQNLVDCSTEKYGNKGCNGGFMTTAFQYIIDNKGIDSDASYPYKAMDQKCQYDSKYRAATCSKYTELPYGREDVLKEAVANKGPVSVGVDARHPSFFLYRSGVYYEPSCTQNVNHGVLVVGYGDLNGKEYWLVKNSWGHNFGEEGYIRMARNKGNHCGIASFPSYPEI

[3] = biological target: T1, Cathepsin K (Homo sapiens) (UniProt P43235); assay: Inhibition of recombinant human Cathepsin-K at 5 uM preincubated for 15 mins followed by Z-Phe-Arg-AMC addition measured after 30 mins by fluorescence assay relative to control
T1 sequence (whole entry): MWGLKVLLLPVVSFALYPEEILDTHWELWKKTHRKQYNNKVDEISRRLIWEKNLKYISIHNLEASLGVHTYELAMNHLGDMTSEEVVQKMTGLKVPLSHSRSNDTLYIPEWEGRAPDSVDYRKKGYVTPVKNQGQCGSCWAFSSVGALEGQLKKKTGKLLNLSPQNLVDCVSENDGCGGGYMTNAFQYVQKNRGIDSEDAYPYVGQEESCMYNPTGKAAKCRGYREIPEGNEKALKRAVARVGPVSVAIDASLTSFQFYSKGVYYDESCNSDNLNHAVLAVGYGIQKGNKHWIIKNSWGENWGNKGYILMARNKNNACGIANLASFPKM
In short: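 Recombinant human Cat K (5.5 ng/mL) in 50 mM sodium acetate, 2.5 mM EDTA, 1 mM DTT, pH 6.0, preincubated with compound (5 μM screen) 15 min at 37°C. Reaction started with Z-Phe-Arg-AMC (10 μM, as added). Fluorescence (ex 355/em 460 nm) read after 30 min; inhibition rate calculated from intensity.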

[4] = biological target: Cathepsin B (Homo sapiens) (UniProt P07858); assay: Inhibition of Cathepsin-B (unknown origin) at 5 uM preincubated for 15 mins followed by Z-Arg-Arg-AMC addition measured after 30 mins by fluorescence assay relative to control; in short: as §1

SMILES | IC50 (MCF7) [µM] | IC50 (143B) [µM] | IC50 (HCT-116) [µM] | inhibition [1] [%] | inhibition [2] [%] | inhibition [3] [%] | inhibition [4] [%] | Activity (MCF7) | Activity (143B) | Activity (HCT-116)
O=C(Nc1cccc(/C=C/C(=O)c2nc3ccccc3[nH]2)c1)c1ccc(Cl)cc1 | 8.41 | 7.44 | 2.27 | – | – | – | – | – | – | –
COc1ccc(C(=O)Nc2cccc(/C=C/C(=O)c3nc4ccccc4[nH]3)c2)cc1 | 20.1 | 6.33 | 4.88 | – | – | – | – | – | – | –
Cc1ccc(C(=O)Nc2cccc(/C=C/C(=O)c3nc4ccccc4[nH]3)c2)cc1 | 9.69 | 6.56 | 1.66 | – | – | – | – | – | – | –
O=C(Nc1cccc(/C=C/C(=O)c2nc3ccccc3[nH]2)c1)c1cccc(Br)c1 | 5.21 | 4.62 | 1.55 | – | – | – | – | – | – | –
O=C(Nc1cccc(/C=C/C(=O)c2nc3ccccc3[nH]2)c1)c1cccc(C(F)(F)F)c1 | 21.5 | 9.57 | 3.36 | – | – | – | – | – | – | –
CC(C)(F)C[C@H](C[C@@H](c1ccc(-c2ccc(S(C)(=O)=O)cc2)cc1)C(F)(F)F)C(=O)NC1(C#N)CC1 | 45.4 | 12.7 | > 100 | 71.3 | 100 | 100 | 100 | – | – | –
Cc1ccccc1S(=O)(=O)Nc1cccc(/C=C/C(=O)c2nc3ccccc3[nH]2)c1 | 4.13 | 4.06 | 0.955 | 71.3 | 47.8 | 91.3 | 40 | – | – | –
CCCNC(=O)[C@H]1O[C@@H]1C(=O)N[C@H](C(=O)N1CCC[C@H]1C(=O)O)[C@@H](C)CC | – | – | – | – | – | – | 100 | – | – | –
O=C(Nc1cccc(/C=C/C(=O)c2nc3ccccc3[nH]2)c1)c1ccccc1 | 11.2 | 8.34 | 2.44 | – | – | – | – | – | – | –
O=C(Nc1cccc(/C=C/C(=O)c2nc3ccccc3[nH]2)c1)c1cc(Cl)cc(Cl)c1 | > 100 | 3.66 | 1.65 | – | – | – | – | – | – | –
O=C(/C=C/c1cccc(NS(=O)(=O)c2ccc(Cl)cc2)c1)c1nc2ccccc2[nH]1 | 3.82 | 7.45 | 1.96 | 58 | 89.3 | 58.1 | 23.8 | – | – | –
O=C(/C=C/c1cccc(NS(=O)(=O)c2cccc(Cl)c2)c1)c1nc2ccccc2[nH]1 | 4.16 | 2.51 | 0.737 | 78.9 | 52.6 | 89.2 | 15.2 | – | – | –
O=C(/C=C/c1cccc(NC(=O)c2ccccc2Br)c1)c1nc2ccccc2[nH]1 | 4.52 | 6.05 | 1.68 | – | – | – | – | – | – | –
O=c1[nH]cc(F)c(=O)[nH]1 [FLUOROURACIL] | 32.6 | 25.2 | 8.64 | – | – | – | – | – | – | –
CC(C)C[C@H](NC(=O)[C@@H]1O[C@H]1C(=O)O)C(=O)NCCCCN=C(N)N | – | – | – | 100 | – | 100 | 100 | – | – | –
Cc1cccc(C(=O)Nc2cccc(/C=C/C(=O)c3nc4ccccc4[nH]3)c2)c1 | 5.59 | 4.88 | 1.42 | 88.5 | 45.2 | 78 | 41.3 | – | – | –
COc1cccc(C(=O)Nc2cccc(/C=C/C(=O)c3nc4ccccc4[nH]3)c2)c1 | 17.8 | 4.61 | 3.68 | – | – | – | – | – | – | –
CC(=O)O[C@H]1C(=O)[C@@]2(C)[C@H]([C@H](OC(=O)c3ccccc3)[C@]3(O)C[C@H](OC(=O)[C@H](O)[C@@H](NC(=O)c4ccccc4)c4ccccc4)C(C)=C1C3(C)C)[C@]1(OC(C)=O)CO[C@@H]1C[C@@H]2O [PACLITAXEL] | – | – | 0.014 | – | – | – | – | – | – | –
O=C(/C=C/c1cccc(NS(=O)(=O)c2cc(Cl)cc(Cl)c2)c1)c1nc2ccccc2[nH]1 | 20 | 5.95 | 2.84 | – | – | – | – | – | – | –
Cc1cccc(S(=O)(=O)Nc2cccc(/C=C/C(=O)c3nc4ccccc4[nH]3)c2)c1 | 0.886 | 0.791 | 0.597 | 92.3 | 50.1 | 93.5 | 45.6 | Dose-dependent effect | Dose-dependent effect | Dose-dependent effect
Cc1cc(C)cc(C(=O)Nc2cccc(/C=C/C(=O)c3nc4ccccc4[nH]3)c2)c1 | 24.6 | 4.01 | 1.55 | – | – | – | – | – | – | –
Cc1ccc(S(=O)(=O)Nc2cccc(/C=C/C(=O)c3nc4ccccc4[nH]3)c2)cc1 | 3.22 | 3.22 | 1.99 | 93.8 | 22 | 86 | 34.3 | – | – | –
Cc1ccccc1C(=O)Nc1cccc(/C=C/C(=O)c2nc3ccccc3[nH]2)c1 | 5.87 | 8.29 | 1.87 | – | – | – | – | – | – | –
O=C(/C=C/c1cccc(NC(=O)c2ccccc2Cl)c1)c1nc2ccccc2[nH]1 | 4.57 | 3.69 | 1.28 | – | – | – | – | – | – | –
O=C(/C=C/c1cccc(NS(=O)(=O)c2ccccc2Cl)c1)c1nc2ccccc2[nH]1 | 4.28 | 4.79 | 0.987 | 62.9 | 45.7 | 86.5 | 32.5 | – | – | –
O=C(Nc1cccc(/C=C/C(=O)c2nc3ccccc3[nH]2)c1)c1ccc(Br)cc1 | 7 | 7.31 | 2.23 | – | – | – | – | – | – | –
O=C(Nc1cccc(/C=C/C(=O)c2nc3ccccc3[nH]2)c1)c1cccc(Cl)c1 | 7.83 | 3.37 | 1.12 | 86 | 19.5 | 73 | 30.5 | – | – | –
O=C(/C=C/c1ccccc1)c1nc2ccccc2[nH]1 | – | – | – | 35.4 | 13 | 37.9 | 10.1 | – | – | –
Cc1ccc(S(=O)(=O)Nc2cccc(/C=C/C(=O)c3nc4ccccc4[nH]3)c2)cc1C | 5.86 | 5.05 | 2.23 | – | – | – | – | – | – | –
Cc1cc(C)cc(S(=O)(=O)Nc2cccc(/C=C/C(=O)c3nc4ccccc4[nH]3)c2)c1 | 4.57 | 3.33 | 1.22 | – | – | – | – | – | – | –
